Experimental data of several laboratories.
Lines come from different studies, so protocols differ.
Organism: Pichia kudriavzevii
Effect on: microbial growth

| SMILES | test | test system | conditions | MIC |
| --- | --- | --- | --- | --- |
| CCCCCCCCN1CCNCC1 | broth dilution | ATCC6258 | 48 h | > 31.3 µg/mL |
| CCCCCOc1c(OC)cc(NC(C)CCCNC(=O)C(N)Cc2ccccc2)c2nc(C(C)(C)C)ccc12 (stereo not drawn) |  | ATCC6258 |  | 10 µg/mL |
| C=C(C)[C@@H]1CC[C@]2(C)CC[C@]3(C)[C@H](CC[C@@H]4[C@@]5(C)CC[C@H](O)C(C)(C)[C@@H]5CC[C@]43C)[C@@H]12 | broth dilution | ATCC6258 | 48 h | 250 µg/mL |
| C[C@@H]1[C@H](O)[C@@H](C)/C=C/C=C/C=C/C=C/C=C/C=C/C=C/[C@H](O[C@@H]2O[C@H](C)[C@@H](O)[C@H](N)[C@@H]2O)C[C@@H]2O[C@](O)(C[C@@H](O)C[C@@H](O)[C@H](O)CC[C@@H](O)C[C@@H](O)CC(=O)O[C@H]1C)C[C@H](O)[C@H]2C(=O)O |  |  |  | 0.5 µM |
| CCCCCCCOc1c(OC)cc(NC(C)CCCN)c2nc(C(C)(C)C)cc(C)c12 (stereo not drawn) |  | ATCC6258 |  | 5 µg/mL |
| CC1(C)CC[C@]2(C(=O)O)CC[C@]3(C)C(=CC[C@@H]4[C@@]5(C)CC[C@H](O)C(C)(C)[C@@H]5CC[C@]43C)[C@@H]2C1 | broth dilution | ATCC6258 | 48 h | 500 µg/mL |
| OC(CNCCN1CCOCC1)(Cn1cncn1)c1ccc(F)cc1F (stereo not drawn) | broth dilution | ATCC6258 | 48 h | > 31.3 µg/mL |
| OC(Cn1cncn1)(Cn1cncn1)c1ccc(F)cc1F | broth dilution | ATCC6258 |  | 32 µg/mL |
| CCCCCCCCCCN1CCNCC1 | broth dilution | ATCC6258 | 48 h | 7.8 µg/mL |
| CCCCCOc1c(OC)cc(NC(C)CCCNC(=O)C(N)CC(C)C)c2nc(C(C)(C)C)ccc12 (stereo not drawn) |  | ATCC6258 |  | 10 µg/mL |
| CCCCCCCCCN1CCNCC1 | broth dilution | ATCC6258 | 48 h | 31.3 µg/mL |
| C[C@@H]1[C@H](O)[C@@H](C)/C=C/C=C/C=C/C=C/C=C/C=C/C=C/[C@H](O[C@@H]2O[C@H](C)[C@@H](O)[C@H](N)[C@@H]2O)C[C@@H]2O[C@](O)(C[C@@H](O)C[C@@H](O)[C@H](O)CC[C@@H](O)C[C@@H](O)CC(=O)O[C@H]1C)C[C@H](O)[C@H]2C(=O)O |  | ATCC6258 |  | 1.25 µg/mL |
